# Calls of active or inactive are those of the source. No cut-off for these calls is given here.
# Tests used:
# [1] = target: T1, Monoglyceride lipase (Homo sapiens, UniProt Q99685); assay: Inhibition of human recombinant MAGL using 4-nitrophenylacetate as substrate incubated for 30 mins by microplate reader assay
# T1 sequence (Q99685 whole entry): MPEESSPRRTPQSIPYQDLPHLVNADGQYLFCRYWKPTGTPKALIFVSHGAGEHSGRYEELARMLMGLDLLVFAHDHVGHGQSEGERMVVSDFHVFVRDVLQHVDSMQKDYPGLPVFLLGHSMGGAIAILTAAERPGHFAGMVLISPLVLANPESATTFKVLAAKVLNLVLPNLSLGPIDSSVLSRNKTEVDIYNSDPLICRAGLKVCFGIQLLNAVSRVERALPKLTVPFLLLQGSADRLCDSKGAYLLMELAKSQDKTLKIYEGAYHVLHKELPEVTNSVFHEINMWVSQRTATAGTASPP
# How it was run: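 Human recombinant MAGL, 11 ng/well, in 10 mM Tris pH 7.2 with 1 mM EDTA and 0.1 mg/mL BSA, at room temperature. 4-NPA 133.3 µM stock added; enzyme added last. Absorbance at 405 nm after 30 min, minus a no-enzyme blank for each concentration. Sigmoidal fit; duplicates of three independent experiments.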
# [2] = target: T2, Monoacylglycerol lipase ABHD6 (Homo sapiens, UniProt Q9BV23); assay: Inhibition of human ABHD6 expressed in HEK293 cells using [3H]2-OG as substrate preincubated for 30 mins followed by substrate addition and measured after 5 mins by liquid scintillation spectroscopy; assay type: cell-based
# T2 sequence (Q9BV23 whole entry): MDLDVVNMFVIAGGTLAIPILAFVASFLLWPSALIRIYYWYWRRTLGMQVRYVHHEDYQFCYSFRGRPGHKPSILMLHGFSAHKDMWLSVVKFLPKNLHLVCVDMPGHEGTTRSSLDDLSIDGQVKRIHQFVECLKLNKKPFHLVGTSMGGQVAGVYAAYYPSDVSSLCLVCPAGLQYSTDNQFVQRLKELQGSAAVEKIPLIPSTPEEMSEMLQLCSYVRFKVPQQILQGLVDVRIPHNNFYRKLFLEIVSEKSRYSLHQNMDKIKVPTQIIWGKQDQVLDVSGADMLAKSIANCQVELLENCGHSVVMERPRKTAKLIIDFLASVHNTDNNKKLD
# How it was run: (§1)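 Homogenate (40 µg) of HEK293 cells stably transfected with human ABHD6 or ABHD12, preincubated with compound 30 min at 37 °C in […], 0.1% BSA, pH 7.6. 2-OG 10 µM added for 5 min at 37 °C. Stopped with CHCl3:MeOH; aqueous tritium counted; blanks and nontransfected HEK293 hydrolysis subtracted. Screening at 10 µM.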
# [3] = target: T3, Fatty-acid amide hydrolase 1 (Homo sapiens, UniProt O00519); assay: Inhibition of FAAH in human U937 cells assessed as reduction in [3H]ethanolamine formation using [ethanolamine-1-3H]AEA as substrate incubated for 15 mins by liquid scintillation spectroscopy; assay type: cell-based, U-937
# T3 sequence (O00519 whole entry): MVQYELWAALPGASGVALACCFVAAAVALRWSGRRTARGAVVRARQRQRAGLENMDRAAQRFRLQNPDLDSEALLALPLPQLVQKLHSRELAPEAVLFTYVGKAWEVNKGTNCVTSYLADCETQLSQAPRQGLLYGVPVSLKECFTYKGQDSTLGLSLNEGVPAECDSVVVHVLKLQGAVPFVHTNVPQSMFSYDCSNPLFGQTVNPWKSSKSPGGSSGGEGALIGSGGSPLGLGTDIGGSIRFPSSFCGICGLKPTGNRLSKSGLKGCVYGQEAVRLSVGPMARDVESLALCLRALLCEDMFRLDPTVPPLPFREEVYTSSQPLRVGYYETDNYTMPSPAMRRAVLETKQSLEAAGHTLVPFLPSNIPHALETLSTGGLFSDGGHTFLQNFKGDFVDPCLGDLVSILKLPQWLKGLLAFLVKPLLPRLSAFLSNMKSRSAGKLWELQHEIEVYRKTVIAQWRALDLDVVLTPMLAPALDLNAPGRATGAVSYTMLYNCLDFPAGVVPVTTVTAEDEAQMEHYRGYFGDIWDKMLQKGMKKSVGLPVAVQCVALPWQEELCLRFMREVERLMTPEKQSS
# How it was run: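 Intact U937 cells (1.0 × 10^6) in Tris-HCl 10 mM, EDTA 1 mM, 0.1% BSA, pH 8, given compound at 37 °C. Then 15 min at 37 °C with shaking. MAGL: 10 µM 2-OG plus 0.5 nM [3H]2-OG. FAAH: 1 µM AEA plus 2 nM [3H]AEA. Aqueous-phase tritium counted; three experiments in triplicate.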
# [4] = target: T4, Monoglyceride lipase (Mus musculus) (UniProt O35678); assay: Inhibition of MAGL in mouse brain membrane at 10 uM preincubated for 25 mins followed by TAMRA-FP labeling addition and measured after 5 mins by competitive ABPP based analysis; assay type: cell membranes; conditions: time 30.0 min
# T4 sequence (whole entry): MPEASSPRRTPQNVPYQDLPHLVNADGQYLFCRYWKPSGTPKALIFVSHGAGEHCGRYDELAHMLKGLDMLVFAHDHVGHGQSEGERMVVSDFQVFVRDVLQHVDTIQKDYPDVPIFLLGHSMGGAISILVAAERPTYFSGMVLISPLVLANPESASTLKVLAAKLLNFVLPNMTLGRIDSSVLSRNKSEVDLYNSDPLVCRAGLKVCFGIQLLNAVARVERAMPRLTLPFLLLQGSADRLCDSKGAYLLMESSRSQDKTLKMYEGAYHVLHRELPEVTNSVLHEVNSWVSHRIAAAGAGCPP
# How it was run: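 Mouse brain membranes, 4 mg/mL in PBS, preincubated 25 min at 25 °C with compound at 10 µM or a range of concentrations. Labelled 5 min with TAMRA-FP at 125 nM final. Proteins resolved on 11% SDS-PAGE and scanned for fluorescence.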
# [5] = target: T5, Monoacylglycerol lipase ABHD6 (Homo sapiens) (UniProt Q9BV23); assay: Inhibition of human ABHD6 expressed in HEK293 cells using [3H]2-OG as substrate at 10 uM preincubated for 30 mins followed by substrate addition and measured after 5 mins by liquid scintillation spectroscopy; assay type: cell-based; conditions: time 35.0 min; how it was run: as §1
# T5 sequence (whole entry): T2 sequence (Q9BV23 whole entry)
# [6] = target: T6, Lysophosphatidylserine lipase ABHD12 (Homo sapiens) (UniProt Q8N2K0); assay: Inhibition of human ABHD12 expressed in HEK293 cells using [3H]2-OG as substrate at 10 uM preincubated for 30 mins followed by substrate addition and measured after 5 mins by liquid scintillation spectroscopy; assay type: cell-based; conditions: time 35.0 min; how it was run: as §1
# T6 sequence (whole entry): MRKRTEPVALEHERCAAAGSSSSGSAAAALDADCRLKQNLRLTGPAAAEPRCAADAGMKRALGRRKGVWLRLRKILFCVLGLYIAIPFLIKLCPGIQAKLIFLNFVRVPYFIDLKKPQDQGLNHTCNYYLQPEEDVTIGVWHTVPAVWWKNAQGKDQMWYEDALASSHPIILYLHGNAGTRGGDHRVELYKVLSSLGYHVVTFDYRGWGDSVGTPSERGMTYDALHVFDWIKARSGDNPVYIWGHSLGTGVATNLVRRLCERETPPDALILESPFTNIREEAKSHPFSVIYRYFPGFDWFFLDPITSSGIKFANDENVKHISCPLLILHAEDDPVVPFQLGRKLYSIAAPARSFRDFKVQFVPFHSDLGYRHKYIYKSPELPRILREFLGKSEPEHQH
IC50 [1],IC50 [2],IC50 [3],inhibition [4],inhibition [5],inhibition [6],Compound
0.036 µM,> 10 µM,> 10 µM,Active,10%,28%,O=C(c1ccc(Cc2ccccc2)cc1)C1CCN(C(=O)c2cc(O)c(F)cc2F)CC1
0.018 µM,> 10 µM,> 10 µM,Active,18%,27%,O=C(c1ccc(Sc2ccccc2)cc1)C1CCN(C(=O)c2cc(O)c(F)cc2F)CC1
0.03 µM,> 10 µM,> 10 µM,Active,40%,26%,O=C(c1ccc(Sc2ccccc2)cc1)C1CCN(C(=O)c2cc(O)ccc2F)CC1
0.049 µM,> 10 µM,> 10 µM,Active,21%,20%,O=C(c1ccc(Cc2ccccc2)cc1)C1CCN(C(=O)c2cc(O)ccc2F)CC1

# From ChEMBL document CHEMBL4732057, “Design, synthesis and biological evaluation of second-generation benzoylpiperidine derivatives as reversible monoacylglycerol lipase (MAGL) inhibitors” (Eur J Med Chem, 2021)
